Tested on: MS2 coat protein
Experiment: apparent Kd, MS2 coat protein; higher = weaker binding; RNA-MaP array; FMN 200 µM where present
How it was run: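 The apparent Kd comes from binding curves fitted cluster by cluster, filtered, and summarised as a median. Those curves followed SNAP-549-labelled MS2 coat protein from 0.7 or 1.5 nM, doubling to 3 µM, on Illumina sequencing-chip clusters where stalled E. coli RNA polymerase had transcribed the designs, without and then with constant ligand. The buffer was 100 mM Tris-HCl pH 7.5, 80 mM KCl, 4 mM MgCl2, BSA, DTT, yeast tRNA and Tween-20, and green signal was normalised to red-channel RNA signal and control-cluster median Fmax.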

[1] = designed as: ON switch for flavin mononucleotide, no ligand
[2] = ligand present: flavin mononucleotide, designed as: ON switch for flavin mononucleotide
[3] = designed as: OFF switch for flavin mononucleotide, no ligand
[4] = ligand present: flavin mononucleotide, designed as: OFF switch for flavin mononucleotide

Sequence	apparent Kd [1] [nM]	apparent Kd [2] [nM]	apparent Kd [3] [nM]	apparent Kd [4] [nM]
UCCUACAUGGGAGGAUAUGGGAAGAUACAUGAGGAUCACCCAUGUUUAAGAAUGCCGAGAGGCAACUAGAAGGCCCAUGUAGGU	876	54.4		
AAUUAGUAAGAAUCACAUGAGGAUCACCCAUGUUUACGGAUGCAGGAUAUGUGGGAUAUUACUUAACAGAAGGGCAAUAACUUU	104	44.2		
GCAUUGUAAGGAUAUACGUGCAAAGUUUUCGCUGUAAGUCGACAUGAGGAUCACCCAUGUAGAAGGUAUAUGGU			24	24.1
GUAGUACAUGAGGAUCACCCAUGUGUAGAAGCAUGAGGAUAUGUCAGUCCAUGAAAAACGAUAGAAGGCAUGGUGA	178	176		
ACAAAUGGAGGAUAUACAUGAGGAUCACCCAUGUUUAUCCUACAUAUGUGAUAAUAAUGUAGAAGGCCAUAUGA			12.3	12.3
AACGAGCAGUAGAAGGGAUGUCUACGGACAUGAGGAUCACCCAUGUUGUGACUCCGAAAGGAGCGUCAGGAUAUACUGCUCAAA	8.13	6.15		
UGGGUGGUAUGAGGAUAUGCGCGCGAAACGCGCGCAGAAGGCAUGUCAAUAGACAUGAGGAUCACCCAUGUACUAUCCAUCCAA	91.3	9.19		
AUCAGCUCAUCAGGAUAUACAUCACUGCUUCGGCAGUGUAUUAAGAUCACAUGAGGAUCACCCAUGUAGAAGGGAUGAGCUGAU			32.7	347
GGUUGGCGAGGAUAUACAUGAGGAUCACCCAUGUGGUCCUGUGGCUGAUCUUGCCUUUGUAGAAGGCGCGGGUC			49.4	45.3
CGAUAGGACAGAGGAUAUACACAUGAGGAUCACCCAUGUGAUUACAACGCGAAAGCUCCAAACAUGUAGAAGGCUGUCCUAUCG			18.1	21.1
CGUGCACAUGAGGAUCACCCAUGUCGUCGCGAUCAAGGAUAUGAAAGCAGCGUUAUGUUAUCAGAAGGUGAACCUC	28.1	21.9		
GUCAUCGCAUGAGGAUAUGGCACCGUUUCGGUGCCAGAAGGCAUGUCAAAUGACAUGAGGAUCACCCAUGUAGUUAAGAUGGCA	229	17		
AUAAAUAUAGCGAUAUGAUCGAGAGAUCAUGUCGCUAAUAUUAGAAGGACAUGAGGAUCACCCAUGUAGGAUAUGGGAGUAUAA	107	55.1		
UUAGCAACAUGAGGAUCACCCAUGUAGGAUAUCGCUAUUGUAAUCAUGAAACAUGAUUACAAUAGCGAGAAGGACAUAUGCUCC			7.17	10.6
GUUAUAAAGGUAGGAUAUUGUAUUAUAAUUAAAUAAGAAGGAUCUCACAUGAGGAUCACCCAUGUAAGAGGAUCACCCAUGUAG			20.1	14.6
CUAUUUAGUGCCUCAUGUACAUGAGGAUCACCCAUGUUAACUUAGGAUAUAUUUAUAUUGAUAGAGUAGAAGGAAGUACUAUUG			70.2	61
AUAAGUCGAGGAUAUACGGGAUGCUAGCGAAAGCUAGCAUAACAUGAGGAUCACCCAUGUAGAAGGCGACAAUA			56.2	104
GGGUACAUCGGAGGAUAUCAUGUUAAUACAUGAGGAUCACCCAUGUCGAUGGAGACAUCGGAGAUUGAGAAGGCCGAUGUACCG	322	11.4		
UGAACUCAUGUAGGAUAUGCAUGGCGAAGCUACGCAGAAGGACAUGAGGAUCACCCAUGUUCUAGCGUCUGAGUACAGAUGCAA			148	118
UCUGGAGCAGGAUAUGCAUUCGUGCUUCGGCACGUAAGGUCACAUGAGGAUCACCCAUGUAGAAGGGCUCCAGA			19.2	34
AAUUACAGAUGAGGAUAUUGACAUGAGGAUCACCCAUGUAUUUGGGAAUGUUUACUGAAUUCUUACGAGAAGGUAUACGUACUU			122	94.3
CGAGAUCUUGAGAAGGCAUAAUAUAUAAUACCACAUGUUUACAUGAGGAUCACCCAUGUUUCCUAUGAGGAUAUCAGGAUUUCG			20.9	17.1
AAAAAGUGAGGAUAUGCUGCUCGUCACUUGCGUGAUGAGUAGCAGAAGGCACAUGAGGAUCACCCAUGUAAAAA			36.2	42.8
GUGACGAUGUAAGGAUAUGCUGAGGAUAACUCAGCAGAAGGUACAUGAGGAUCACCCAUGUAACGUCACAAUAAUAAUAAUAAU			12.3	22.9

Sequence	apparent Kd [1] [nM]	apparent Kd [2] [nM]	apparent Kd [3] [nM]	apparent Kd [4] [nM]
GCACGGCAUGUAGGAUAUCGAGCGCCGGGCGCUCGAGAAGGACAUGAGGAUCACCCAUGUAUUCUCAGUGAGAGAGUGCUGUGC			36.1	55.9
UGCAUGUAAGGAUAUGCAUCCGCCGGCGAACCGGCGCCACAGCAGAAGGUACAUGAGGAUCACCCAUGUGUCCC			18.8	51.6
UCUUGACAUGAGGAUCACCCAUGUCAGGAUAUAGUAGGACAAAUAAAUAAAAGUUCUACUAGAAGGGAUAUGGG			24.9	46.8
UUUGUAAUGUCAGGAUAUAUAAUAAGUCAUACAGUAGAAGGGAUAAUUAUACUCAUGUACAUGAGGAUCACCCAUGUUAAAUAU	80.1	45.6		
UAAAAUAGUGUGAGGAUAUGCUGGUCCUUGGAUCAGCAGAAGGCACAUGAGGAUCACCCAUGUAGUUAAUUAUA			41.8	268
CGGCCGGGCCGAGGAUAUAAGUCUAGGACAUGAGGAUCACCCAUGUAUGUCUUAGAAGGCGGCCCGGCCAGCCUGUUACAGGCA	31.2	5.85		
UGCCGAUGAGGAUAUACAUUGAAUUUGAUUCAUGUAAAACUACAUGAGGAUCACCCAUGUAGAAGGCAUUGGCU			16.9	30.4
ACAUAAAUUCGAGGAUAUCGGUGAUAUAAUUUACGAGAAGGCGAUAAUAGUUAUAAACUUAUAGACAUGAGGAUCACCCAUGUA	30.2	28.3		
GCUAGGAGUGUGAGGAUAUGCUGAACCUUGGUUCAGCAGAAGGCACAUGAGGAUCACCCAUGUGAAGACCUAGC			25.7	149
GAAAAGUGAGGAUAUGGUAAUGUAAGUAUGUAGUAUGUAAUCCAGAAGGCACAUGAGGAUCACCCAUGUAAAAG			23	25.2
UUAACAUGAGGAUCACCCAUGUAUAGAUCGGUUAAUAGAAGUGAGGAUAUGCUUAAAUUCAGGUAGCAGAAGGCACUGGGUACU	26.9	29.9		
UUUAUGGGACAGAAGGGCAAUUUCUUUAAUUAUUAUUUAAAACAUCAUUGCAGGAUAUGUAUAACAUGAGGAUCACCCAUGUAC	36.2	12.2		
AAUUGACCGCUAGGAUAUGCACAUGAGGAUCACCCAUGUAAGCGUGUAAAGUGGUAUGCCCGUGUGUAGAAGGAGCGAUGCUGA			47.6	40.6
UCAUUUAUUACAGGAUAUGUUAGUAUACAGUUGUUUGGUUAUUACAUAUUAACAGAAGGGUAGAACAUGAGGAUCACCCAUGUA	95.7	52.3		
AAAGGACAUGAGGAUCACCCAUGUGAGGAUAUGCUCUACGAACGAAUACACAUGAGAAGCAGAAGGCACAUAAG			151	247
GGGUACAUCGGAGGAUAUCAUGUAAAUACAUGAGGAUCACCCAUGUCGAUGGAGACAUCGGAGAAUGAGAAGGCCGAUGUACCG	17.6	5.34		
AGGGAGGGCGUGGAGGCGGAGGGACGAGAAGGUACACAUGAGGAUCACCCAUGUAGAGUGGGAGGUAAGGAUAUUGGAUGGUGG	101	66.9		
CUGAUGUUAGGAUAUCAGGCUGUGCACGAAGACGGGCGGCAUGAGAAGGAACAUGAGGAUCACCCAUGUGACGG			36.3	77.6
AUAUCCUUUUUAUACAUGAGGAUCACCCAUGUUUUUCUUACGUAGGAUAUCGUUGUUUUUUUUUACGAGAAGGACGUAGAAUGU	23.6	23.9		
CUAAAUCAUGUAGGAUAUGCAUGGCGAAGCUACGCAGAAGGACAUGAGGAUCACCCAUGUCUGUCCGUCUGCGUACAGACGGAC			20.4	115
AGGGUAGUAGGAUAUACAUGAGGAUCACCCAUGUUUCCAUUGCGUGACUGGUCCUAGUGUAGAAGGGCUAGCAC			18.6	17.6
AUACUCAUGUAAGGAUAUGCGGCCGUUUCGGCUGCAGAAGGUACUAUAAUACAUGAGGAUCACCCAUGUCUCUCGCAUUGCGAG	556	61.4		
AAGAAGUCAGGAUAUACAUGAGGAUCACCCAUGUAAAAGAAAGAAAAGGGAAAGAAAAGUAGAAGGGACAAGAA			26.7	32.2
CACGUCAGGAAACGGAGCGGCCAACAUGAGGAUCACCCAUGUGAGGAUAUGCCUACUAAAAGUAGGCAGAAGGCACAAUUGGCA			36.7	94.9

Source: the EternaBench riboswitch data
